The M2OR odorant receptor database

Key:
Conditions in all cases: stereoisomer not certain
OR10G2 (Homo sapiens) = target: T1, OR10G2 (Homo sapiens) (UniProt Q8NGC3)
T1 sequence (whole entry): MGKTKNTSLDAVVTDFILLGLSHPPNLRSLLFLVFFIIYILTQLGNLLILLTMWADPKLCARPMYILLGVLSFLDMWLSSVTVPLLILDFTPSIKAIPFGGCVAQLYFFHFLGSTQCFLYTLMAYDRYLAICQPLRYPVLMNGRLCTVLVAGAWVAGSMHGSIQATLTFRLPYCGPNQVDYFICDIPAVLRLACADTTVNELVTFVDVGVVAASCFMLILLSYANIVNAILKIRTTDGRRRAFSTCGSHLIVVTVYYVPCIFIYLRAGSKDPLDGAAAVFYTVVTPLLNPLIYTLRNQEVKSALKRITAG
Procedure, shortened: (§1)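 Transient luciferase assays in mammalian cell lines were common, though methods varied by source. The values come from published papers and their supplementary material, with extra details from the original authors when needed. Responsive refers to a measured signal the original authors judged statistically different from baseline, and non-responsive (inactive) to the remainder.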

OR10G3 (Homo sapiens) = target: T2, OR10G3 (Homo sapiens) (UniProt Q8NGC4)
T2 sequence (whole entry): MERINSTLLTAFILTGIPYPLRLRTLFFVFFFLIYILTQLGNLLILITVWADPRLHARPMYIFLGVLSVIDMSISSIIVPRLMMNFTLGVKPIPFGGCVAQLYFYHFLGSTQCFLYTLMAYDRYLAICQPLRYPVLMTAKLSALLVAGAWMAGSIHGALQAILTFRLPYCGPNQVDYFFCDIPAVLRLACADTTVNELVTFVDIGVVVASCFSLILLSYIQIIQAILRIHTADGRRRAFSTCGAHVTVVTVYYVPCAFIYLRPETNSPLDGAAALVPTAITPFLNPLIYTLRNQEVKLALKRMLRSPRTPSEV
Procedure, shortened: as §1

OR10G4 (Homo sapiens) = target: T3, OR10G4 (Homo sapiens) (UniProt Q8NGN3)
T3 sequence (whole entry): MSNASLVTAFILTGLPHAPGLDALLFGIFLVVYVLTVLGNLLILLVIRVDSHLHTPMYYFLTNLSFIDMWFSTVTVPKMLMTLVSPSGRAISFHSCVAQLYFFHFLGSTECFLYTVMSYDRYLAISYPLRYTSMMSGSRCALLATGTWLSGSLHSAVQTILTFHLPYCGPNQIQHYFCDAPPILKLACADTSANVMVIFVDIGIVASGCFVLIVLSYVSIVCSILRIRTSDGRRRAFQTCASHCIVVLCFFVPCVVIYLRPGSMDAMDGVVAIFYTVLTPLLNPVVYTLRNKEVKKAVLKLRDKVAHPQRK
Procedure, shortened: as §1

OR10G6 (Homo sapiens) = target: T4, OR10G6 (Homo sapiens) (UniProt Q8NH81)
T4 sequence (whole entry): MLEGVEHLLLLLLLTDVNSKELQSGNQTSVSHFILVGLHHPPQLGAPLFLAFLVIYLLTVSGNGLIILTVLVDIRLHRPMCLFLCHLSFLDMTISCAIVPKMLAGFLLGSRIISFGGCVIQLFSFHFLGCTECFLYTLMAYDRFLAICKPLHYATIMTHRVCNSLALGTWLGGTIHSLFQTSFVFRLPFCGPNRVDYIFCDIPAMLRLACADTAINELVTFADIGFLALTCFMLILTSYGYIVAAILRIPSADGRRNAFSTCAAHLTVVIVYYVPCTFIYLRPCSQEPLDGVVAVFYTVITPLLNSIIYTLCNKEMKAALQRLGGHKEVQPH
Procedure, shortened: as §1

OR10G7 (Homo sapiens) = target: T5, OR10G7 (Homo sapiens) (UniProt Q8NGN6)
T5 sequence (whole entry): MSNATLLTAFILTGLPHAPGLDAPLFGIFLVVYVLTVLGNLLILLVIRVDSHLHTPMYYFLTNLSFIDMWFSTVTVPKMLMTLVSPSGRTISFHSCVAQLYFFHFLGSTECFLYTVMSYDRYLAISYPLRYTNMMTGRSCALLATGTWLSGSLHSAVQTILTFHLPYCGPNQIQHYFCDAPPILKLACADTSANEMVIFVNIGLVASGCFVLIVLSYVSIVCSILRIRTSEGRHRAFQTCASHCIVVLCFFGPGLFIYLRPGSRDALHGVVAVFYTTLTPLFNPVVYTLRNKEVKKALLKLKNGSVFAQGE
Procedure, shortened: as §1

OR10G8 (Homo sapiens) = target: T6, OR10G8 (Homo sapiens) (UniProt Q8NGN5)
T6 sequence (whole entry): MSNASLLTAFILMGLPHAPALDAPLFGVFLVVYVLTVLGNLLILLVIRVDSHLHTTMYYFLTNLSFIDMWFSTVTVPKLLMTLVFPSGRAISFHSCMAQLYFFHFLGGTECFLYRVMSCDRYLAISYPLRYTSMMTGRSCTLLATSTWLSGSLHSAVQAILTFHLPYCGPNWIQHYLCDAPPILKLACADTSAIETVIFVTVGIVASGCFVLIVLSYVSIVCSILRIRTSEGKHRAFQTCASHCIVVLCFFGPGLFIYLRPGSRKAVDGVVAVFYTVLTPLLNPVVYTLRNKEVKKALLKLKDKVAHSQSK
Procedure, shortened: as §1

OR10G9 (Homo sapiens) = target: T7, OR10G9 (Homo sapiens) (UniProt Q8NGN4)
T7 sequence (whole entry): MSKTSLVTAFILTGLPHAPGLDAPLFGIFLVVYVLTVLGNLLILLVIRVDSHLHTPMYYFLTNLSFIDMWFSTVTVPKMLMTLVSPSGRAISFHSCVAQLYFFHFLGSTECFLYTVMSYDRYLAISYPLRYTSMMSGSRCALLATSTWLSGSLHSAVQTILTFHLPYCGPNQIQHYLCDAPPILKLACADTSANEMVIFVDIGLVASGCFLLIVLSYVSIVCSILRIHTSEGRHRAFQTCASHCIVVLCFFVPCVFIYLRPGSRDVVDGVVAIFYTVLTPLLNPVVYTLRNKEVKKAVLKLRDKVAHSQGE
Procedure, shortened: as §1

OR10H1 (Homo sapiens) = target: T8, OR10H1 (Homo sapiens) (UniProt Q9Y4A9)
T8 sequence (whole entry): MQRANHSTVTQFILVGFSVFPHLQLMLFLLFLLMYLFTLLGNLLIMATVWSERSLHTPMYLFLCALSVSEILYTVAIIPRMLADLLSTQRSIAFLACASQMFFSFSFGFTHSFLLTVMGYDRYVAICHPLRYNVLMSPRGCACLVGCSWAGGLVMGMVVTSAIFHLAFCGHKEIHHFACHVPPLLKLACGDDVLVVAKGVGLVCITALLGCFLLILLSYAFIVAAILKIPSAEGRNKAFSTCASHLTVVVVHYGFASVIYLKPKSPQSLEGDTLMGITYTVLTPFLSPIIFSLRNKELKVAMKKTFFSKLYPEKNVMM
Procedure, shortened: as §1

OR10H2 (Homo sapiens) = target: T9, OR10H2 (Homo sapiens) (UniProt O60403)
T9 sequence (whole entry): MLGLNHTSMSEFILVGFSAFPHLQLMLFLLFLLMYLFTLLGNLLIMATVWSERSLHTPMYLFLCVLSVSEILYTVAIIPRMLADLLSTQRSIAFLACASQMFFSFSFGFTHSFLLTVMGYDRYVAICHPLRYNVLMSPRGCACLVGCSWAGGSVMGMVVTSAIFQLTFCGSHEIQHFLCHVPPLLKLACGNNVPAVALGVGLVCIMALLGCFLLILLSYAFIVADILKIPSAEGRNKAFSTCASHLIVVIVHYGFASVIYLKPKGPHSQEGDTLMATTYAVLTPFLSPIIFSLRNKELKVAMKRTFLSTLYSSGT
Procedure, shortened: as §1

OR10H3 (Homo sapiens) = target: T10, OR10H3 (Homo sapiens) (UniProt O60404)
T10 sequence (whole entry): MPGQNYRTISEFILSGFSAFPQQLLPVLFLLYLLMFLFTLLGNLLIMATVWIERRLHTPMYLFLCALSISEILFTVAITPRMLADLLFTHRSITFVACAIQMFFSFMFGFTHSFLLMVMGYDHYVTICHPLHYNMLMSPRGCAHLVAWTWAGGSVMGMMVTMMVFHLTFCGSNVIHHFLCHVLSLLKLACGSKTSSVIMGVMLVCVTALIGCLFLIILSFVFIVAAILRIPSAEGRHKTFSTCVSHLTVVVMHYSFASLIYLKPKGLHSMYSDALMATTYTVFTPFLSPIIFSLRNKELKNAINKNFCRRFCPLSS
Procedure, shortened: as §1

Measured: odorant receptor agonist call;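 note: active if original authors judged signal statistically different from baseline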

CCC1OC(=O)C(O)=C1C (stereo not given)
inactive: all assays above
